Test results: PMC9253162 (Bioactive Materials, 2022)

Assays:
E. coli (ATCC-25922) = experiment: MIC, turbidity-based broth dilution assay; type: cell-based, Escherichia coli; settings: 2–7 × 10^5 CFU/mL, 37 °C, 190 rpm, 16 h
Summary of the method: (§1)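 Turbidity-based broth dilution at 2–7 × 10^5 CFU/mL, shaken at 190 rpm and 37 °C for 16 h, with Polymyxin-B as positive control. For the selectivity index (HC50/MIC), hemolysis was measured on mouse red blood cells. Triton X-100 set 100% lysis, and RBCs in PBS gave the background that was subtracted. HC50 was taken as the concentration causing 50% hemolysis.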

[1] = test system: P. aeruginosa (ATCC-27853); experiment: MIC, turbidity-based broth dilution assay; type: cell-based, Pseudomonas aeruginosa; settings: 2–7 × 10^5 CFU/mL, 37 °C, 190 rpm, 16 h
Summary of the method: as §1

Question: Which “Minimum Inhibitory Concentration E. coli” value (E. coli (ATCC-25922)) does the source give for Polymyxin-B here?
Answer: The value was under 0.5 µg/mL.

Question: What about the “Minimum Inhibitory Concentration P. aeruginosa” value [1] of the same substance?
Answer: Its value is 1.0 µg/mL.
